Experimental data as given in ChEMBL document CHEMBL1133607, “Nonpeptide analogues of dynorphin A(1-8): design, synthesis, and pharmacological evaluation of kappa-selective agonists” (J Med Chem, 2000).

Experiments:
[1] = biological target: T1, Delta-type opioid receptor (Rattus norvegicus, UniProt P33533); assay: Displacement of [3H]diprenorphine opioid receptor delta 1 on crude membrane fractions obtained from the whole rat brain (minus cerebellum); format: tissue-based
In short: (§1)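 Rat whole-brain (minus cerebellum) crude membranes, 1 mg protein/tube, in 50 mM Tris-HCl pH 7.4 with aprotinin, leupeptin and bacitracin. […] U50,488 and DAMGO (300 nM each) saturate κ and µ sites; 1 µM DPDPE defines nonspecific binding. Compounds tested at 10^-11 to 10^-5 M. Ki values are the mean of three experiments in duplicate.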

[2] = test system: Mus musculus; assay: Effective dose after 10 mg/kg of nor-BNI administered subcutaneously 10 min before agonist administered in mouse rotarod test; format: functional; conditions: sc, route subcutaneous
In short: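 Male albino Swiss mice received nor-BNI 10 mg/kg sc 10 min before agonist (sc, saline/0.5% CMC). 30 min after agonist, mice were placed on an accelerating rotarod with three trials; failure in any trial counted as impaired. ED50 is […].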

[3] = test system: Mus musculus; assay: Antinociceptive activity by measuring effective dose after 10 mg/kg of nor-BNI administered subcutaneously 10 min before agonist administered in mouse; format: functional; conditions: sc, route subcutaneous
In short: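 Male albino Swiss mice (20-25 g) given compound sc in saline with 0.5% CMC (0.1-10 mg/kg) 30 min before testing. nor-BNI 10 mg/kg sc given 10 min before agonist. Acetylcholine-induced abdominal constrictions were counted for 5 min after ip acetylcholine. ED50 is the dose that halves constrictions relative to vehicle.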

[4] = biological target: T2, Mu-type opioid receptor (Rattus norvegicus, UniProt P33535); assay: Displacement of [3H]diprenorphine from opioid receptor mu 1 on crude membrane fractions obtained from whole rat brain (minus cerebellum); format: tissue-based
T2 sequence (P33535 whole entry): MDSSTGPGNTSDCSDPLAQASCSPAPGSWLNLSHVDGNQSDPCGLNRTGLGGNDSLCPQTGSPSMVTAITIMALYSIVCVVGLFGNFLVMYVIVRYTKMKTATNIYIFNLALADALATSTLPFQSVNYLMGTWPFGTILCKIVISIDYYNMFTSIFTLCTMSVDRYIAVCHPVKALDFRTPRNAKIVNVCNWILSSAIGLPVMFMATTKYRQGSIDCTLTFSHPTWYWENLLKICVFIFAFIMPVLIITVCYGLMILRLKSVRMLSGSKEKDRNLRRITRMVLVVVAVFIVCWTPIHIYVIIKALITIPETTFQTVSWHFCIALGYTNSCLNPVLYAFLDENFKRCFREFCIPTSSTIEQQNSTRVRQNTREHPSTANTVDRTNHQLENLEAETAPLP
In short: as §1, with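 “and DADLE” for “and DAMGO”, “and δ” for “and µ”, “µM DAMGO” for “µM DPDPE”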

[5] = biological target: Kappa-type opioid receptor (Cavia porcellus, UniProt P41144); assay: Displacement of [3H]-U-69,593 from Opioid receptor kappa 1 in guinea pig cerebellar.
Kappa-type opioid receptor, sequence (P41144 whole entry): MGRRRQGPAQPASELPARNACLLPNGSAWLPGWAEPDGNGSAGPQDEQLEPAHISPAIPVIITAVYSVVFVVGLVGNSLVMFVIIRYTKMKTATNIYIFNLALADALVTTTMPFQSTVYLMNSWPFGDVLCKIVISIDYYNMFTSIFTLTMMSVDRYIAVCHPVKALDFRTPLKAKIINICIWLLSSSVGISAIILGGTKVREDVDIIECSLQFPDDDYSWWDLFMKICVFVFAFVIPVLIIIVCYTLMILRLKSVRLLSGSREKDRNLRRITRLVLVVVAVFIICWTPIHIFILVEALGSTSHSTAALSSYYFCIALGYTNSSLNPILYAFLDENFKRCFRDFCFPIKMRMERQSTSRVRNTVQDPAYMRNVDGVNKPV

[6] = biological target: T1, Delta-type opioid receptor; assay: Tested for binding affinity by [3H]diprenorphine displacement for Opioid receptor delta 1 are carried on crude membrane fractions obtained from the whole rat brain minus cerebellum.; format: tissue-based; in short: as §1
[7] = biological target: T2, Mu-type opioid receptor; assay: Tested for binding affinity by [3H]diprenorphine displacement for Opioid receptor mu 1 was carried on crude membrane fractions obtained from the whole rat brain minus cerebellum..; format: tissue-based
In short: as §1, with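 “and DADLE” for “and DAMGO”, “and δ” for “and µ”, “µM DAMGO” for “µM DPDPE”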

[8] = biological target: Opioid receptors; mu & kappa (UniProt P41145+P35372); assay: Ratio of affinity towards mu and kappa opioid receptors; format: protein assay
Opioid receptors; mu & kappa, sequence (P35372 whole entry, looked up): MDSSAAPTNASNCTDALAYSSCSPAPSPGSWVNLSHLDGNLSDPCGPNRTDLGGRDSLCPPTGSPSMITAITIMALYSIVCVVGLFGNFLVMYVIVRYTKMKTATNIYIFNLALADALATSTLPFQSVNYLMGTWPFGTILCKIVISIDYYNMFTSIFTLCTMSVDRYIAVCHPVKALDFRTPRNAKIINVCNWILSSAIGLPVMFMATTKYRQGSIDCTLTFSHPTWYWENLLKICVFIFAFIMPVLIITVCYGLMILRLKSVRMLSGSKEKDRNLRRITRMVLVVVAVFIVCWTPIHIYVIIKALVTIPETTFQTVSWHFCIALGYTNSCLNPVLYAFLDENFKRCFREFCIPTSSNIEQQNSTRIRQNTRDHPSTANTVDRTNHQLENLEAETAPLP
Opioid receptors; mu & kappa, sequence (P41145 whole entry, looked up): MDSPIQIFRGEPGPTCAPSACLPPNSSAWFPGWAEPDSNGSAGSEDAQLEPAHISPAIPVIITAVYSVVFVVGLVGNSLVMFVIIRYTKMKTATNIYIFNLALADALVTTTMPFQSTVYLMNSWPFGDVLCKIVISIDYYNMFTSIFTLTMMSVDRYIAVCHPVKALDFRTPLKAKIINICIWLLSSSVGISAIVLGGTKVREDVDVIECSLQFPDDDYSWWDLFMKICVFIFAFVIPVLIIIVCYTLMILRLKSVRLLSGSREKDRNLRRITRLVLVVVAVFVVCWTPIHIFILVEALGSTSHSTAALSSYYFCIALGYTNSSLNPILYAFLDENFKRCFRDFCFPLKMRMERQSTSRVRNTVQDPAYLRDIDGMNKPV

[9] = organism: Cavia porcellus; assay: (§2) Ratio of affinity towards delta to kappa opioid receptor
[10] = biological target: Opioid receptors; delta & kappa (Homo sapiens) (UniProt P41145+P41143); assay: as §2; format: protein assay
Opioid receptors; delta & kappa (Homo sapiens), sequence (P41143 whole entry, looked up): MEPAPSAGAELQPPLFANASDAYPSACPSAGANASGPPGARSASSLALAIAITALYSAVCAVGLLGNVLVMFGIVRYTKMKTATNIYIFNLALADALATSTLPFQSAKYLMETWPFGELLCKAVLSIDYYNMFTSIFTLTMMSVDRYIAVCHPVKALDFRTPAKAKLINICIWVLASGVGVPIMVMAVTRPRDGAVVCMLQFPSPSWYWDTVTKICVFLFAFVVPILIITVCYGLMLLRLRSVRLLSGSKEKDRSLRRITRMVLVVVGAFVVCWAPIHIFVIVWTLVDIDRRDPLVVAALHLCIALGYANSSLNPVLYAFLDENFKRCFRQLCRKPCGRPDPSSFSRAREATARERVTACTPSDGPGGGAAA
Opioid receptors; delta & kappa (Homo sapiens), sequence (P41145 whole entry, looked up): as the sequence (P41145 whole entry, looked up) above

T1 sequence (P33533 whole entry): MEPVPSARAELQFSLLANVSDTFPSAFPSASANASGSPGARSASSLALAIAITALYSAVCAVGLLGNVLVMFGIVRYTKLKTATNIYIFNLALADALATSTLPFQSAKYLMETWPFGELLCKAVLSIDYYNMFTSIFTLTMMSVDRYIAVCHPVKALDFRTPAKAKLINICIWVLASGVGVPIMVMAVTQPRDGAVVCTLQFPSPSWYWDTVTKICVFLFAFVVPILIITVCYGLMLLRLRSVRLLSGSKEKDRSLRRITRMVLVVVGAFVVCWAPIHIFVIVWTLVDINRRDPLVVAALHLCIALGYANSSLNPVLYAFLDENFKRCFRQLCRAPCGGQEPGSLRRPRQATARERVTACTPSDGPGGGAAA

CCCCC(=N)NCCCCCCNC(=O)C(CC(C)C)NC(=O)CNC(=O)[C@]1(c2ccccc2)CC1CN1CC[C@@]2(C)c3cc(O)ccc3CC1C2C (some centres not stated) was tested, and the Ki [1] was 2230 nM, the ED50 [2] was 11.9 mg/kg and the ED50 [3] was 1.1 mg/kg. It also gave a Ki [4] of 2150 nM and a Ki [5] of 5.3 nM.

With COC(=O)[C@]1(c2ccccc2)C[C@@H]1CN1CC[C@@]2(C)c3cc(O)ccc3CC1[C@@H]2C the Ki [6] was > 25000 nM and the Ki [7] was > 25000 nM.

CCCCC(=N)NCCCCCNC(=O)C(CC(C)C)NC(=O)CNC(=O)[C@]1(c2ccccc2)CC1CN1CC[C@@]2(C)c3cc(O)ccc3CC1C2C (some centres not stated) showed a Ki [1] of 2750 nM, an ED50 [2] of 9.2 mg/kg and an ED50 [3] of 0.88 mg/kg. It also gave a Ki [4] of 2530 nM and a Ki [5] of 6.7 nM.

In the case of CCCC(=N)NCCCCCNC(=O)C(CC(C)C)NC(=O)CNC(=O)[C@]1(c2ccccc2)CC1CN1CC[C@@]2(C)c3cc(O)ccc3CC1C2C (some centres not stated), the Ki [1] is reported as 5210 nM, the Selectivity ratio [8] is reported as 110 and the Ki [4] is reported as 7190 nM. It also gave a Selectivity ratio [9] of 79.8 and a Ki [5] of 65.3 nM.

With CCCCC(=N)NCCCCCCNC(=O)C(CC(C)C)NC(=O)[C@]1(c2ccccc2)CC1CN1CC[C@@]2(C)c3cc(O)ccc3CC1C2C (some centres not stated) the Ki [1] was 3260 nM, the Selectivity ratio [8] was 27.9 and the Ki [4] was 2260 nM. It also gave a Selectivity ratio [9] of 40.2 and a Ki [5] of 81 nM.

CC(C)CC(NC(=O)CNC(=O)[C@]1(c2ccccc2)CC1CN1CC[C@@]2(C)c3cc(O)ccc3CC1C2C)C(=O)NCCCCN=C(N)N (some centres not stated) was tested, and the Ki [1] was 3500 nM, the Selectivity ratio [8] was 91.7 and the Ki [4] was 6160 nM. It also gave a Selectivity ratio [9] of 52.1 and a Ki [5] of 67.2 nM.

With CC(C)CC(NC(=O)[C@]1(c2ccccc2)CC1CN1CC[C@@]2(C)c3cc(O)ccc3CC1C2C)C(=O)NCCCCCCN (some centres not stated) the Ki [1] was 3420 nM, the Selectivity ratio [8] was 12.7 and the Ki [4] was 3080 nM. It also gave a Ratio [10] of 14.1 and a Ki [5] of 242 nM.
